Columns and labels:
Type in all cases: functional
Haemonchus contortus [1] = assay: Anthelmintic efficacy against adult Haemonchus contortus (H.c) in sheep at dose of 0.25 mg/kg administered orally; 20-59%
Summary of the method: (§1)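 Lambs experimentally infected with mixed gastrointestinal nematodes (H. contortus, O. circumcincta, T. axei, T. colubriformis, C. oncophora, Oe. columbianum) were dosed orally, 1–3 sheep per dose. An untreated infected group of 6 was included, with worm burdens given as the geometric mean number of worms per lamb. Efficacy was scored against adult and, where listed, EL4 stages.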

[2] = test system: Trichostrongylus colubriformis; assay: Minimal dose necessary to eliminate > 83% of Trichostrongylus colubriformis infection in gerbils
Trichostrongylus axei [3] = assay: Anthelmintic efficacy against Trichostrongylus axei (T.a) in sheep at dose of 0.25 mg/kg administered orally; 0-19%; summary of the method: as §1
[4] = test system: Teladorsagia circumcincta; assay: Anthelmintic efficacy against adult Ostertagia circumcincta (O. c) in sheep at dose of 0.25 mg/kg administered orally; 0-19%; summary of the method: as §1
[5] = test system: Trichostrongylus colubriformis; assay: Anthelmintic efficacy against Trichostrongylus colubriformis (T.c) in sheep at dose of 0.25 mg/kg administered orally; 0-19%; summary of the method: as §1
Cooperia oncophora [6] = assay: Anthelmintic efficacy against adult Cooperia oncopphora (C.o) in sheep at dose of 0.25 mg/kg administered orally; 60-89%; summary of the method: as §1
[7] = test system: Oesophagostomum columbianum; assay: Anthelmintic efficacy against Oseophagostomum columbianum (Oe. c) in sheep at dose of 0.25 mg/kg administered orally; 20-59%; summary of the method: as §1
[8] = test system: Trichostrongylus colubriformis; assay: Anthelmintic efficacy against Trichostrongylus colubriformis in sheep at dose of 0.1 mg/kg administered orally; conditions: route oral; summary of the method: as §1
[9] = test system: Trichostrongylus colubriformis; assay: Anthelmintic efficacy against Trichostrongylus colubriformis (T.c) in sheep at dose of 0.025 mg/kg administered orally; conditions: route oral; summary of the method: as §1
Trichostrongylus axei [10] = assay: Anthelmintic efficacy against Trichostrongylus axei (T.a) in sheep at dose of 0.1 mg/kg administered orally; conditions: route oral; summary of the method: as §1
[11] = test system: Oesophagostomum columbianum; assay: Anthelmintic efficacy against Oseophagostomum columbianum (Oe. c) in sheep at dose of 0.05 mg/kg administered orally; conditions: route oral
Summary of the method: (§2)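 Lambs were experimentally infected with mixed gastrointestinal nematodes: Haemonchus contortus, Ostertagia circumcincta, Trichostrongylus axei, T. colubriformis, Cooperia oncophora and Oesophagostomum columbianum. Dosing was oral, in mg/kg, with 3 sheep per dose group. An untreated infected group of 6 sheep served as reference, with worm burdens given as the geometric mean per lamb. Immature (EL4) and adult worms were scored separately.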

[12] = test system: Teladorsagia circumcincta; assay: Anthelmintic efficacy against immature (EL4) Ostertagia circumcincta (O. c) in sheep at dose of 0.05 mg/kg administered orally; 0-19%
Cooperia oncophora [13] = assay: Anthelmintic efficacy against immature (EL4) Cooperia oncopphora (C.o) in sheep at dose of 0.025 mg/kg administered orally; conditions: route oral
Trichostrongylus axei [14] = assay: Anthelmintic efficacy against Trichostrongylus axei (T.a) in sheep at dose of 0.025 mg/kg administered orally; 20-59%; summary of the method: as §1
[15] = test system: Teladorsagia circumcincta; assay: Anthelmintic efficacy against immature (EL4) Ostertagia circumcincta (O. c) in sheep at dose of 0.1 mg/kg administered orally; 60-89%
[16] = test system: Oesophagostomum columbianum; assay: Anthelmintic efficacy against Oseophagostomum columbianum (Oe. c) in sheep at dose of 0.1 mg/kg administered orally; conditions: route oral; summary of the method: as §1
Cooperia oncophora [17] = assay: Anthelmintic efficacy against immature (EL4) Cooperia oncopphora (C.o) in sheep at dose of 0.1 mg/kg administered orally; conditions: route oral; summary of the method: as §2
Haemonchus contortus [18] = assay: Anthelmintic efficacy against adult Haemonchus contortus (H.c) in sheep at dose of 0.1 mg/kg administered orally; conditions: route oral; summary of the method: as §1
[19] = test system: Teladorsagia circumcincta; assay: Anthelmintic efficacy against adult Ostertagia circumcincta (O. c) in sheep at dose of 0.025 mg/kg administered orally; conditions: route oral; summary of the method: as §1
[20] = test system: Teladorsagia circumcincta; assay: Anthelmintic efficacy against adult Ostertagia circumcincta (O. c) in sheep at dose of 0.1 mg/kg administered orally; conditions: route oral; summary of the method: as §1
[21] = test system: Teladorsagia circumcincta; assay: Anthelmintic efficacy against immature (EL4) Ostertagia circumcincta (O. c) in sheep at dose of 0.025 mg/kg administered orally; conditions: route oral
Haemonchus contortus [22] = assay: Anthelmintic efficacy against adult Haemonchus contortus (H.c) in sheep at dose of 0.05 mg/kg administered orally; conditions: route oral; summary of the method: as §2
Cooperia oncophora [23] = assay: Anthelmintic efficacy against adult Cooperia oncopphora (C.o) in sheep at dose of 0.025 mg/kg administered orally; 0-19%; summary of the method: as §1
Haemonchus contortus [24] = assay: Anthelmintic efficacy against adult Haemonchus contortus (H.c) in sheep at dose of 0.025 mg/kg administered orally; conditions: route oral; summary of the method: as §2
Cooperia oncophora [25] = assay: Anthelmintic efficacy against adult Cooperia oncopphora (C.o) in sheep at dose of 0.1 mg/kg administered orally; 60-89%; summary of the method: as §1
[26] = test system: Teladorsagia circumcincta; assay: Anthelmintic efficacy against adult Ostertagia circumcincta (O. c) in sheep at dose of 0.05 mg/kg administered orally; conditions: route oral; summary of the method: as §2
Trichostrongylus axei [27] = assay: Anthelmintic efficacy against Trichostrongylus axei (T.a) in sheep at dose of 0.05 mg/kg administered orally; conditions: route oral; summary of the method: as §2
Cooperia oncophora [28] = assay: Anthelmintic efficacy against immature (EL4) Cooperia oncopphora (C.o) in sheep at dose of 0.05 mg/kg administered orally; 60-89%
[29] = test system: Trichostrongylus colubriformis; assay: Anthelmintic efficacy against Trichostrongylus colubriformis (T.c) in sheep at dose of 0.05 mg/kg administered orally; conditions: route oral; summary of the method: as §2
[30] = test system: Oesophagostomum columbianum; assay: Anthelmintic efficacy against Oseophagostomum columbianum (Oe. c) in sheep at dose of 0.025 mg/kg administered orally; conditions: route oral; summary of the method: as §2
Cooperia oncophora [31] = assay: Anthelmintic efficacy against adult Cooperia oncopphora (C.o) in sheep at dose of 0.05 mg/kg administered orally; 0-19%; summary of the method: as §1

`CC[C@H](C)[C@H]1O[C@]2(CC(OC(C)=O)[C@@H]1C)C[C@@H]1C[C@@H](C/C=C(\C)[C@@H](OC3CC(OC)C(OC4CC(OC)C(O)C(C)O4)C(C)O3)[C@@H](C)/C=C/C=C3\CO[C@@H]4[C@H](OC)C(C)=C[C@@H](C(=O)O1)[C@]34O)O2` (some centres not stated) gave an Efficacy (Haemonchus contortus [1]) of 20%, a Dose [2] of 0.25 mg/kg and an Efficacy (Trichostrongylus axei [3]) of 0%. The Efficacy [4] was 0%, the Efficacy [5] was 0% and the Efficacy (Cooperia oncophora [6]) was 60%. For the same molecule, the Efficacy [7] was 20%.

For `CC[C@H](C)[C@H]1O[C@]2(C=C[C@@H]1C)C[C@@H]1C[C@@H](C/C=C(\C)[C@@H](O[C@H]3C[C@@H](OC)[C@@H](O[C@H]4C[C@@H](OC)[C@@H](O)[C@H](C)O4)[C@H](C)O3)[C@@H](C)/C=C/C=C3\CO[C@@H]4[C@H](O[Si](C)(C)C(C)(C)C)C(C)=C[C@@H](C(=O)O1)[C@]34O)O2`, the Dose [2] was >2.5 mg/kg.

With `CCC(C)[C@H]1O[C@]2(CC(OC(C)=O)[C@@H]1C)C[C@@H]1C[C@@H](C/C=C(\C)[C@@H](OC3CC(OC)C(OC4CC(OC)C(OC(C)=O)C(C)O4)C(C)O3)[C@@H](C)/C=C/C=C3\COc4cc(C)cc(c43)C(=O)O1)O2` (some centres not stated) the Dose [2] was >2.5 mg/kg.

`CC[C@H](C)[C@H]1O[C@]2(C=C[C@@H]1C)C[C@@H]1C[C@@H](C/C=C(\C)[C@@H](O[C@H]3C[C@@H](OC)[C@@H](O[C@H]4C[C@@H](OC)[C@@H](OC(C)=O)[C@H](C)O4)[C@H](C)O3)[C@@H](C)/C=C/C=C3\CO[C@@H]4[C@H](O)C(C)=C[C@@H](C(=O)O1)[C@]34O)O2` was tested, and the Efficacy [8] was >90%, the Efficacy [9] was >90% and the Efficacy (Trichostrongylus axei [10]) was >90%. For the same molecule, the Efficacy [11] was >90%, the Efficacy [12] was 0% and the Dose [2] was 0.031 mg/kg. For the same molecule, the Efficacy (Cooperia oncophora [13]) was 89%, the Efficacy (Trichostrongylus axei [14]) was 20% and the Efficacy [15] was 60%. The Efficacy [16] was >90%, the Efficacy (Cooperia oncophora [17]) was >90% and the Efficacy (Haemonchus contortus [18]) was >90%. For the same molecule, the Efficacy [19] was >90%, the Efficacy [20] was >90% and the Efficacy [21] was 19%. The Efficacy (Haemonchus contortus [22]) was >90%, the Efficacy (Cooperia oncophora [23]) was 0% and the Efficacy (Haemonchus contortus [24]) was >90%. The Efficacy (Cooperia oncophora [25]) was 60%, the Efficacy [26] was >90% and the Efficacy (Trichostrongylus axei [27]) was >90%. For the same molecule, the Efficacy (Cooperia oncophora [28]) was 60%, the Efficacy [29] was >90% and the Efficacy [30] was >90%. The Efficacy (Cooperia oncophora [31]) was 0%.

`CC[C@H](C)[C@H]1O[C@]2(C=C[C@@H]1C)C[C@@H]1C[C@@H](C/C=C(\C)[C@@H](O[C@H]3C[C@@H](OC)[C@@H](O[C@H]4C[C@@H](OC)[C@@H](O)[C@H](C)O4)[C@H](C)O3)[C@@H](C)/C=C/C=C3\CO[C@@H]4[C@H](OC(C)=O)C(C)=C[C@@H](C(=O)O1)[C@]34O)O2` showed a Dose [2] of 0.125 mg/kg.

Molecule `CCCCCCCC(=O)O[C@H]1[C@H](C)O[C@@H](O[C@H]2[C@H](C)O[C@@H](O[C@@H]3/C(C)=C/C[C@@H]4C[C@@H](C[C@]5(C=C[C@H](C)[C@@H]([C@@H](C)CC)O5)O4)OC(=O)[C@@H]4C=C(C)[C@@H](O)[C@H]5OC/C(=C\C=C\[C@@H]3C)[C@]54O)C[C@H]2OC)C[C@H]1OC` has a Dose [2] of 0.125 mg/kg.

For `CC[C@H](C)[C@H]1O[C@]2(C=C[C@@H]1C)C[C@@H]1C[C@@H](C/C=C(\C)[C@@H](O[C@H]3C[C@@H](OC)[C@@H](O[C@H]4C[C@@H](OC)[C@@H](OC(=O)N(C)C)[C@H](C)O4)[C@H](C)O3)[C@@H](C)/C=C/C=C3\CO[C@@H]4[C@H](O)C(C)=C[C@@H](C(=O)O1)[C@]34O)O2`, the Dose [2] was 0.06 mg/kg.

— ChEMBL document CHEMBL1122071, “Avermectin acyl derivatives with anthelmintic activity” (1982)
